Screening results deposited in PubChem by Sanford-Burnham Center for Chemical Genomics.
A selection: hits, their analogues and other compounds. The true share with any hit is near 1.6%.
FLuc inhib CS: Photinus pyralis luciferase inhibition counter-screen; P08659; actives 1.5% (n = 200,000); inhibition, % at 10 µM; AID 1006; ATPLite firefly luciferase biochemical luminescence, 10 min;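 active means inhibition above about 50% when tested at 10 µM, limit read from the data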
Target sequence (P08659 whole entry, looked up): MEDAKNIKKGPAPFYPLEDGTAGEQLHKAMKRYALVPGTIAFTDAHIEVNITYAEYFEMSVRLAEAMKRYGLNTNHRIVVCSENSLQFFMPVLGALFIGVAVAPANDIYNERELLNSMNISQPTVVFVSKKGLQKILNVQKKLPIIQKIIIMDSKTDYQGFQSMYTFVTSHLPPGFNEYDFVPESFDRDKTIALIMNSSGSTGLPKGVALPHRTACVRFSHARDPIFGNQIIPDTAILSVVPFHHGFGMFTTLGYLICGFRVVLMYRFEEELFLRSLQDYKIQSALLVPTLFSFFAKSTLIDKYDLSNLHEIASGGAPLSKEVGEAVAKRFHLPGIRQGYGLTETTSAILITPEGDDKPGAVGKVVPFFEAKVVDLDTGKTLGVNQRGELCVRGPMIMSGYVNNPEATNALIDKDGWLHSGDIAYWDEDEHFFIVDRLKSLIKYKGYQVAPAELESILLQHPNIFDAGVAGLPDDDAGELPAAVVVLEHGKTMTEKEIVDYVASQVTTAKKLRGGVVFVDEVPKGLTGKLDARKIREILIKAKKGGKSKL
FLuc act counter: firefly luciferase counter-screen for stimulation assays; P08659; ATPlite luciferase biochemical, luminescence, 10 min; 0 = ATP-free wells, 1 = DMSO control; activation factor at 10 µM; 200,000 tested, under 10 active;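 active means luciferase activation factor, scaled between plate controls, of at least 2 with compound at 10 µM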
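Assay system – cell-free luciferase reagent · Medium – PBS-based ATP solution · Dosing – test compounds dosed from 2 mM stocks in 100% DMSO · Timing – 10 min, room temperature · Technique – light output (luminescence) · Measure – luminescence gain marking luciferase activators · Controls – No-ATP low control, compound-free enzyme-plus-ATP high control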
PPC-1+TRAIL kill: PPC-1 cancer cell killing with TRAIL present | PPC-1 cells + TRAIL, ATPLite viability luminescence | cell killing (% activity), % at 4 µM or 5 µM | actives 0.41% (n = 220,000) | AID 1443;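 active means cell killing above 50% in the first pass at 4 µM, then a duplicate retest at 5 µM averaging 50% or more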;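 further: plate controls were cells with TRAIL plus DMSO for no effect and medium-only wells lacking cells for full effect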
C8 TRAIL sens: caspase-8 TRAIL sensitization. NB7+C8 cells + TRAIL, ATPlite viability luminescence. inhibition (viability loss, TRAIL sensitization), % at 10 µM. actives 1% (n = 360,000);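 active means compounds causing at least 50% loss of cell viability in the single-dose screen, relative to plate controls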
An asterisk follows results filed as active; . = not tested or not shown.

SMILES	FLuc inhib CS	FLuc act counter	PPC-1+TRAIL kill	C8 TRAIL sens
Cc1ccc(O)c(N/C=C/C(=O)c2ccc(F)cc2)c1	.	.	.	60*
CCCOc1ccc(/C=c2\sc3nc(-c4ccco4)nn3c2=O)cc1OCC	0	1	4	5
C#CCOCCOCCOCCNc1nc(N2CCN(C(=O)CCCCCCCCCCNC(=O)[C@H](CCCCN)n3cc(C[C@@H](C)CC)nn3)CC2)nc(N2CCN(C(=O)CCCCCCCCCCNC(=O)[C@H](CCCCN)n3cc(C[C@@H](C)CC)nn3)CC2)n1	.	.	.	95*
CCOc1ncccc1C(=O)NCC(c1ccco1)N1CCCCC1 (configuration not stated)	.	.	.	-6
Cc1cc(OCC(=O)N2CCc3ccccc3C2)c(C)cc1Br	.	.	.	7
CCOC(=O)C1=CCC(c2ccc(Cl)cc2)N(S(=O)(=O)c2ccc(C)cc2)C1 (configuration not stated)	.	.	.	-10
Nc1nc(-c2ccccc2)c(CCCNc2ccccc2)c(=O)[nH]1	.	.	.	-12
CN(Cc1ccccc1)C(=O)[C@@H]1CCCN1C(=O)[C@@H]1CCCN1C(=O)c1ccccc1	.	.	.	-6
CCOC(=O)N1CCC(N2Cc3cccc(C(=O)Nc4cc(F)ccc4F)c3C2=O)CC1	-6	1.1	56*	27
CCOc1ccc(S(=O)(=O)N2CCN(C(=O)c3cc(C4CC4)nn3-c3ccccc3)CC2)cc1	.	.	.	19
CSc1ccccc1NC(=O)Nc1ccccc1	7	0.9	2	7
O=C(Nc1nnc(-c2ccco2)s1)c1ccccc1	48	0.5	13	29
C[C@H](CO)N1C[C@H](C)[C@@H](CN(C)S(=O)(=O)c2cn(C)cn2)Oc2c(NS(=O)(=O)c3cccs3)cccc2C1=O	.	.	.	-7
N/C(=N\OC(=O)c1ccc(Cl)cc1)c1cccnc1	94*	0.1	26	91*
Cc1ccc(C(=O)Nc2sc3c(c2C(=O)O)CCCCC3)o1	86*	0.1	34	27
CCCCNC(=O)c1onc(CS(=O)(=O)c2ccccn2)c1C(=O)NCCCC	.	.	.	8
CCCN1CCN(C(=O)c2ccc3[nH]c(C)c(C)c3c2)CC1	.	.	.	-15
CCN(CC)S(=O)(=O)c1ccc(N/N=C/c2ccc(O)cc2O)nc1	0	1	52*	18
O=C(c1ccoc1)N1CCN(c2cc(-c3ccncc3)nc3cc(-c4cccc(Cl)c4)nn23)CC1	.	.	.	19
COc1ccc2oc(=Nc3ccccc3)c(-c3nc4ccccc4[nH]3)cc2c1	61*	0.4	61*	63*
O=C(Nc1ncc2c(n1)CC(c1ccco1)CC2=O)c1ccccc1 (configuration not stated)	-10	1.1	58*	0
O=C(O)c1ccc(CN2C(=O)c3cccc4c([N+](=O)[O-])ccc(c34)C2=O)cc1	.	.	.	58*
COC(=O)C1=C(C(=O)OC)[C@@H]2N(C)c3ccc(OC)cc3[C@@]23C[C@@H](C(=O)OC)N(S(=O)(=O)c2ccc(OC)cc2)C3=N1	.	.	23	-10
C[C@H](CO)N1C[C@H](C)[C@@H](CN(C)C(=O)c2ccc3ccn(C)c3c2)OCc2cn(nn2)CCCC1=O	.	.	.	-11
CC(C)(C)c1ccc(/C=C/C(=O)NC2=NCCS2)cc1	46	0.5	34	52*
SMILES	FLuc inhib CS	FLuc act counter	PPC-1+TRAIL kill	C8 TRAIL sens
Cc1ccccc1-c1nnc(SCC(=O)Nc2cccnc2Cl)o1	.	.	.	64*
Cc1ccc(/C(N)=N/OC(=O)c2ccc(F)cc2)cc1	68*	0.3	9	74*
COc1cc(/C=N/NC(=O)c2nnn(-c3nonc3N)c2C)ccc1OCc1ccc(Cl)cc1	.	.	.	56*
Brc1ccc(-c2nnc3sc(CN4CCC5(CC4)OCCO5)cn23)cc1	-4	1	7	66*
CN(C)c1cccc(NC(=O)c2cccc3c(-c4ccc(F)c(F)c4)coc23)c1	.	.	.	-7
Cc1ccn(CCC(=O)Nc2ccc3c(c2)OCO3)n1	.	.	.	16
CN(c1ccc(F)cc1)S(=O)(=O)c1ccc2[nH]cc(C(=O)O)c(=O)c2c1	-4	1	62*	-20
COc1cccc(/C=N/NC(=O)c2cc(-c3cccn3C)n[nH]2)c1O	38	0.6	30	55*
C/C(=N\Nc1nc2ccccc2[nH]1)c1ccc2c(c1)OCO2	32	0.7	4	21
CSCCC(NC(=O)c1ccc(Cl)c([N+](=O)[O-])c1)C(=O)N1CCN(C/C=C/c2ccccc2)CC1 (configuration not stated)	.	.	.	65*
Oc1c(Cl)cccc1C=Nc1cc(C(F)(F)F)ccc1N1CCCC1	-5	1.1	24	2
O=C(NC1CCCC1)C(c1ccc(F)cc1)N(C(=O)c1csnn1)C1CC1 (configuration not stated)	.	.	.	13
COCn1c(COc2ccc3ccccc3c2)nc2ccccc21	60*	0.4	24	39
O=C(Nc1nnc(SCC(=O)N2CCCc3ccccc32)s1)c1ccc2ccccc2c1	92*	0.1	64*	83*
Cc1ccc(-n2nnc(-c3cccnc3Cl)n2)cc1	72*	0.3	40	61*
CCNc1nc(N)nc(-c2cc(Cl)ccc2O)n1	63*	0.4	42	47
Cc1cc(C)nc(NC(=O)/C=C/c2ccccc2Cl)c1	29	0.7	15	33
Nc1nonc1-n1nnc(C(=O)N/N=C/c2ccccn2)c1CNc1ccccc1	.	.	.	-11
CCCCCCCC#Cc1ccccc1/C=N/S(=O)c1ccc(C)cc1 (configuration not stated)	-2	1	5	.
C/C(=N\NC(=O)c1ccc(Cl)cc1)c1ccc2[nH]ccc2c1	.	.	.	-19
NS(=O)(=O)c1cccc(NC(=O)/C=C/c2cccs2)c1	73*	0.3	42	32
C/C(=N\OC(=O)c1ccc(C)cc1)c1sc(C)nc1C	76*	0.2	-16	13
CN(C)c1ccc(/C=C/C(=O)c2ccc(O)cc2)cc1	.	.	.	63*
COc1ccc(S(=O)(=O)NCC2CCCN(Cc3cn(C)nc3C)C2)cc1 (configuration not stated)	.	.	.	-18
CCC(C)NC(=O)c1cc2cc3ccc(OC)cc3nc2s1 (configuration not stated)	59*	0.4	33	47
SMILES	FLuc inhib CS	FLuc act counter	PPC-1+TRAIL kill	C8 TRAIL sens
O=C(c1cc(-c2ccc(Cl)cc2)on1)N1CCOCC1	60*	0.4	7	26
COc1cccc(/C=C/C(=O)c2ccc[nH]2)c1	52*	0.5	35	9
O=C(OCc1ccccc1)N(CCCCN(CCCNCc1ccccc1)C(=O)OCc1ccccc1)CCCNCc1ccccc1	.	.	.	96*
CCCCNc1c(-c2ccc(SC(C)CC)cc2)nc2ccccn12 (configuration not stated)	.	.	.	69*
C[C@@H]1CN([C@H](C)CO)C(=O)Cc2cc(NC(=O)Nc3ccccc3)ccc2O[C@@H]1CN(C)C(=O)Nc1ccc2c(c1)OCO2	.	.	.	5
C/C(=N/NC(=O)c1ccco1)c1cccc(NC(=O)c2ccc(C)s2)c1	69*	0.3	25	26
O=C(O)c1cccc(NC(=O)c2ccc(Cl)c(S(=O)(=O)N3CCCCCC3)c2)c1	65*	0.3	28	38
CN(C)c1ccc(N/C=C/C(=O)c2ccccc2)cc1	92*	0.1	18	67*
COc1c(Cl)cnn(-c2ccc(C)cc2)c1=O	1	1	19	8
CCc1ccc2oc(-c3cc(N)cc(C)c3O)nc2c1	62*	0.4	8	21
O=C(NC(=S)N1CCN(c2ccc(C(F)(F)F)cc2[N+](=O)[O-])CC1)c1cccs1	-9	1.1	16	51*
c1ccc2c(c1)Cn1c-2nc2ccccc21	64*	0.4	26	26
O=C(c1ccco1)N1CCN(C(=O)c2ccco2)CC1	.	.	.	-8
COc1ccc(S(=O)(=O)N2CCOC2CNC(=O)C(=O)NCc2ccccn2)cc1OC (configuration not stated)	.	.	.	-10
CCc1nnc(NC(=O)c2sc3nc4c(cc3c2N)CCCCC4)s1	68*	0.3	49	36
O=C(Nc1nnc(-c2ccc(Br)cc2)o1)c1ccco1	.	.	.	54*
Cc1ccc(C(=O)/C=C/C(=O)c2ccc(C)cc2)cc1	2	1	8	-11
